Assay results as given in ChEMBL document CHEMBL3526138, “Excretion and metabolism of milnacipran in humans after oral administration of milnacipran hydrochloride” (Drug Metab Dispos, 2012).

Key:
[1] = Drug excretion in human urine at 100 mg, po up to 144 hrs by liquid scintillation counting analysis; assay type: ADME, organism-based; conditions: in vivo
[2] = Drug excretion in human urine at 100 mg, po up to 24 hrs by liquid scintillation counting analysis; assay type: ADME, organism-based; conditions: in vivo
In short: (§1)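 Urine pooled at 0-4, 4-8, 8-12, 12-24 h, then daily intervals to 120 h after single oral 100 mg [14C] milnacipran hydrochloride; frozen -80°C and counted by LSC. Excreted amount = concentration × volume, given as % of dosed radioactivity, summed cumulatively per subject.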

[3] = Drug excretion in human urine at 100 mg, po up to 48 hrs by liquid scintillation counting analysis; assay type: ADME, organism-based; conditions: in vivo; in short: as §1
Homo sapiens [4] = test: Total drug excretion in human at 100 mg, po up to 96 hrs by liquid scintillation counting analysis; assay type: ADME, organism-based; conditions: in vivo
In short: (§2)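 Mass balance after single oral 100 mg [14C] dose to healthy males: cumulative urinary plus fecal radioactivity (LSC; feces combusted first) as % of dose per subject, urine and feces collected in timed intervals to 120 h.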

[5] = Drug excretion in human feces at 100 mg, po up to 120 hrs by liquid scintillation counting analysis; assay type: ADME, organism-based; conditions: in vivo
In short: (§3)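 Feces pooled into 24-h collections to 120 h after oral 100 mg [14C] dose, frozen -80°C, homogenised in water. Triplicate weighed aliquots combusted in sample oxidizer, counted by LSC 5 min. Excreted amount = concentration × sample weight, expressed as % of dosed radioactivity and summed cumulatively per subject.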

Homo sapiens [6] = test: AUC (0 to t) in human assessed as radioactivity at 100 mg, po by liquid scintillation counting analysis; assay type: ADME, organism-based, Plasma; conditions: in vivo
In short: (§4)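 Healthy males given single oral [14C] milnacipran hydrochloride (100 μCi; 1 μCi/mg) after breakfast. Blood drawn into chilled K3EDTA tubes pre-dose to 120 h, plasma spun ≥2,500 g 10 min 4°C and frozen -80°C. Radioactivity counted by LSC for 5 min, converted to ng equivalent/mL via specific activity. Parameters by non-compartmental analysis; subjects without emesis.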

Homo sapiens [7] = test: Total drug excretion in human at 100 mg, po up to 8 hrs by liquid scintillation counting analysis; assay type: ADME, organism-based; conditions: in vivo; in short: as §2
Homo sapiens [8] = test: Tmax in human assessed as radioactivity at 100 mg, po by liquid scintillation counting analysis; assay type: ADME, organism-based; conditions: in vivo; in short: as §4
Homo sapiens [9] = test: Cmax in human assessed as radioactivity at 100 mg, po by liquid scintillation counting analysis; assay type: ADME, organism-based; parameters: dose 100 mg, route oral; conditions: in vivo; in short: as §4
[10] = Drug excretion in monkey urine at 60 mg/kg, po; assay type: ADME, organism-based, Macaca mulatta; parameters: dose 60 mg/kg, route oral; conditions: rhesus monkey, read-out: Drug excretion
[11] = Drug excretion in human urine at 100 mg, po up to 72 hrs by liquid scintillation counting analysis; assay type: ADME, organism-based; conditions: in vivo; in short: as §1
Homo sapiens [12] = test: Total drug excretion in human at 100 mg, po up to 120 hrs by liquid scintillation counting analysis; assay type: ADME, organism-based; conditions: in vivo; in short: as §2
[13] = Drug excretion in human urine at 100 mg, po up to 96 hrs by liquid scintillation counting analysis; assay type: ADME, organism-based; conditions: in vivo; in short: as §1
[14] = Drug excretion in mouse urine at 100 mg/kg, po; assay type: ADME, organism-based; parameters: dose 100 mg/kg, route oral; conditions: read-out: Drug excretion
Homo sapiens [15] = test: AUC (0 to infinity) in human assessed as radioactivity at 100 mg, po by liquid scintillation counting analysis; assay type: ADME, organism-based, Plasma; parameters: dose 100 mg, route oral, time infinity; conditions: in vivo; in short: as §4
Homo sapiens [16] = test: Total drug excretion in human at 100 mg, po up to 24 hrs by liquid scintillation counting analysis; assay type: ADME, organism-based; conditions: in vivo; in short: as §2
[17] = Drug excretion in human feces at 100 mg, po up to 48 hrs by liquid scintillation counting analysis; assay type: ADME, organism-based; conditions: in vivo; in short: as §3
[18] = Drug excretion in human urine at 100 mg, po up to 120 hrs by liquid scintillation counting analysis; assay type: ADME, organism-based; conditions: in vivo; in short: as §1
[19] = Drug excretion in rat urine at 100 mg/kg, po; assay type: ADME, organism-based; parameters: dose 100 mg/kg, route oral; conditions: read-out: Drug excretion
[20] = Drug excretion in human urine at 100 mg, po up to 8 hrs by liquid scintillation counting analysis; assay type: ADME, organism-based; conditions: in vivo; in short: as §1
Homo sapiens [21] = test: Half life in human assessed as radioactivity at 100 mg, po by liquid scintillation counting analysis; assay type: ADME, organism-based; conditions: in vivo; in short: as §4
Homo sapiens [22] = test: Total drug excretion in human at 100 mg, po up to 48 hrs by liquid scintillation counting analysis; assay type: ADME, organism-based; conditions: in vivo; in short: as §2
[23] = Drug excretion in human feces at 100 mg, po up to 96 hrs by liquid scintillation counting analysis; assay type: ADME, organism-based; conditions: in vivo; in short: as §3
Homo sapiens [24] = test: Total drug excretion in human at 100 mg, po up to 12 hrs by liquid scintillation counting analysis; assay type: ADME, organism-based; conditions: in vivo; in short: as §2
[25] = Drug excretion in human feces at 100 mg, po up to 24 hrs by liquid scintillation counting analysis; assay type: ADME, organism-based; conditions: in vivo; in short: as §3
[26] = Drug excretion in human urine at 100 mg, po up to 4 hrs by liquid scintillation counting analysis; assay type: ADME, organism-based; conditions: in vivo; in short: as §1
Homo sapiens [27] = test: Total drug excretion in human at 100 mg, po up to 4 hrs by liquid scintillation counting analysis; assay type: ADME, organism-based; conditions: in vivo; in short: as §2
[28] = Drug excretion in human feces at 100 mg, po up to 72 hrs by liquid scintillation counting analysis; assay type: ADME, organism-based; conditions: in vivo; in short: as §3
Homo sapiens [29] = test: Total drug excretion in human at 100 mg, po up to 144 hrs by liquid scintillation counting analysis; assay type: ADME, organism-based; conditions: in vivo
[30] = Drug excretion in human feces at 100 mg, po up to 144 hrs by liquid scintillation counting analysis; assay type: ADME, organism-based; conditions: in vivo
Homo sapiens [31] = test: Total drug excretion in human at 100 mg, po up to 72 hrs by liquid scintillation counting analysis; assay type: ADME, organism-based; conditions: in vivo; in short: as §2
Plasma = test: Drug recovery in human plasma at 100 mg, po by HPLC analysis; assay type: ADME, organism-based; conditions: in vivo
In short: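 Pooled plasma extracted for metabolite profiling; recovery of radioactivity through sample processing and through Phenyl-Hexyl HPLC column (0.5-min fractions counted by LSC) expressed as % of plasma or sample radioactivity.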

[32] = Drug excretion in human urine at 100 mg, po up to 12 hrs by liquid scintillation counting analysis; assay type: ADME, organism-based; conditions: in vivo; in short: as §1

**Q.** With `CCN(CC)[14C](=O)C1(c2ccccc2)CC1CN.Cl` (stereo not drawn) as the compound, how does the Drug excretion [1] read?
**A.** 93.3%

**Q.** And the Drug excretion [2]?
**A.** 79.4%

**Q.** What about the Drug excretion [3] of the same compound?
**A.** 89.3%

**Q.** And the Drug excretion (Homo sapiens [4])?
**A.** 96.5%

**Q.** And the Drug excretion [5]?
**A.** 3.65%

**Q.** What about the AUCt (Homo sapiens [6]) of the same compound?
**A.** 6446.3 ng.Eq.hr/ml

**Q.** And the Drug excretion (Homo sapiens [7])?
**A.** 48.5%

**Q.** And the Tmax (Homo sapiens [8])?
**A.** 4.3 h

**Q.** What about the Cmax (Homo sapiens [9]) of the same compound?
**A.** 679 ng.Eq/ml

**Q.** What about the dose excreted [10] of the same compound?
**A.** 40%

**Q.** And the Drug excretion [11]?
**A.** 92.1%

**Q.** What about the Drug excretion (Homo sapiens [12]) of the same compound?
**A.** 96.8%

**Q.** What about the Drug excretion [13] of the same compound?
**A.** 92.8%

**Q.** What about the dose excreted [14] of the same compound?
**A.** 63%

**Q.** And the AUC (Homo sapiens [15])?
**A.** 7325.3 ng.Eq.hr/ml

**Q.** What about the Drug excretion (Homo sapiens [16]) of the same compound?
**A.** 79.6%

**Q.** And the Drug excretion [17]?
**A.** 2.83%

**Q.** What about the Drug excretion [18] of the same compound?
**A.** 93.1%

**Q.** And the dose excreted [19]?
**A.** 63%

**Q.** And the Drug excretion [20]?
**A.** 48.5%

**Q.** What about the t1/2 (Homo sapiens [21]) of the same compound?
**A.** 7.7 h

**Q.** What about the Drug excretion (Homo sapiens [22]) of the same compound?
**A.** 92.2%

**Q.** What about the Drug excretion [23] of the same compound?
**A.** 3.62%

**Q.** And the Drug excretion (Homo sapiens [24])?
**A.** 60.8%

**Q.** And the Drug excretion [25]?
**A.** 0.407%

**Q.** What about the Drug excretion [26] of the same compound?
**A.** 24.8%

**Q.** What about the Drug excretion (Homo sapiens [27]) of the same compound?
**A.** 24.8%

**Q.** What about the Drug excretion [28] of the same compound?
**A.** 3.27%

**Q.** And the Drug excretion (Homo sapiens [29])?
**A.** 96.9%

**Q.** What about the Drug excretion [30] of the same compound?
**A.** 3.65%

**Q.** And the Drug excretion (Homo sapiens [31])?
**A.** 95.4%

**Q.** And the Drug recovery (Plasma)?
**A.** 99.1%

**Q.** And the Drug excretion [32]?
**A.** 60.8%
